Active and inactive are the calls of the source. The calls are words filed in the database; no cut-off is given here.
What was measured:
[1] = biological target: T1, Proteasome Macropain subunit MB1 (Homo sapiens, UniProt P28074); experiment: Inhibition of chymotrypsin-like activity of human 20S proteasome beta 5 subunit using Suc-LLVY-AMC as substrate after 60 mins by fluorescence assay
T1 sequence (P28074 whole entry): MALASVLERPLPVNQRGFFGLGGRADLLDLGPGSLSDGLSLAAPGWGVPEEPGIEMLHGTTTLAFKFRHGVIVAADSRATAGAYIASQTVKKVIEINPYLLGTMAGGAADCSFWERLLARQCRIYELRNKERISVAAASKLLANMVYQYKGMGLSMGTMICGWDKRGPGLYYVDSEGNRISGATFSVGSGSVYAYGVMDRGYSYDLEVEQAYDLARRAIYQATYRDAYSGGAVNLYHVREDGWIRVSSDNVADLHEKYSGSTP

[2] = biological target: T2, Proteasome Macropain subunit MB1 (Homo sapiens) (UniProt P28074); experiment: Inhibition of chymotrypsin-like activity of human constitutive 20S proteasome beta 5 subunit using […] at 0.3 uM incubated for 5 mins prior to […] measured after 1 hr by ELISA
T2 sequence (whole entry): T1 sequence (P28074 whole entry)

[3] = biological target: T3, Proteasome subunit beta type-8 (Homo sapiens) (UniProt P28062); experiment: Inhibition of chymotrypsin-like activity of human 20S immunoproteasome beta 5 subunit using […] at 0.3 uM incubated for 5 mins prior to […] measured after 1 hr by ELISA
T3 sequence (whole entry): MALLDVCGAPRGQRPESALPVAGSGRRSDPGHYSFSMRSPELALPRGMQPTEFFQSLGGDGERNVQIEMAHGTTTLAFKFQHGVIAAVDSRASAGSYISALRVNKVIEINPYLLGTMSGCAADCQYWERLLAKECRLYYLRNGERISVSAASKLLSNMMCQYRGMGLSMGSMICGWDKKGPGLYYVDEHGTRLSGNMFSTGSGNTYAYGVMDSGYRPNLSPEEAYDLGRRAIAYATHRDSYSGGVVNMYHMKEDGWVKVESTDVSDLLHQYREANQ

[4] = biological target: T2, Proteasome Macropain subunit MB1 (Homo sapiens); experiment: Irreversible inhibition of chymotrypsin-like activity of human 20S proteasome beta 5 subunit using Suc-LLVY-AMC as substrate incubated for 12 hrs prior to substrate addition followed by compound wash out measured after 1 hr by dialysis method
HCT-116 [5] = experiment: Cell cycle arrest in human HCT116 cells assessed as accumulation at G2/M phase after 24 hrs by propidium iodide staining-based flow cytometric analysis; assay type: functional
HCT-116 [6] = experiment: Cytotoxicity against human HCT116 cells after 72 hrs by CCK-8 assay; assay type: functional, cell-based; details: HCT-116, 72 h
HCT-116 [7] = experiment: Induction of apoptosis in human HCT116 cells assessed as induction of PARP cleavage by Western blotting analysis; assay type: functional, cell-based
Procedure, shortened: (§1)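 Cell extracts were immunoblotted for p53, read as a cellular marker of proteasome blockade, and for cleaved PARP, read as an apoptosis marker.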

HCT-116 [8] = experiment: Inhibition of proteasome in human HCT116 cells assessed as accumulation of p53 by Western blotting analysis; assay type: cell-based; procedure, shortened: as §1
[9] = biological target: T2, Proteasome Macropain subunit MB1 (Homo sapiens); experiment: Reversible inhibition of chymotrypsin-like activity of human 20S proteasome beta 5 subunit using Suc-LLVY-AMC as substrate incubated for 12 hrs prior to substrate addition followed by compound wash out measured after 1 hr by dialysis method
[10] = Half life in TEAA buffer at pH 7.4 by HPLC analysis; assay type: physicochemical
Procedure, shortened: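 Compound incubated in 0.1 M triethylammonium acetate (TEAA) buffer, pH 7.4, at 37 °C. The time course was recorded by HPLC, and the half-life (t1/2) was determined from that time course.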

[11] = biological target: T2, Proteasome Macropain subunit MB1 (Homo sapiens); details: 2.5 uM
[12] = biological target: T3, Proteasome subunit beta type-8 (Homo sapiens); experiment: Inhibition of chymotrypsin-like activity of human 20S immunoproteasome beta 5 subunit using […] at 2.5 uM incubated for 5 mins prior to […] measured after 1 hr by ELISA

CC[C@H](C)[C@@H]1C(=O)O[C@H]1C(=O)N[C@H]1C[C@H]1C[C@@H](CCc1ccc2ccccc2c1)NC(=O)[C@H](C)NC(=O)OCc1ccccc1
IC50 [1]: 29 nM

CC[C@H](C)[C@@H]1C(=O)O[C@H]1C(=O)N[C@H]1C[C@H]1C[C@H](NC(=O)[C@H](C)NC(=O)OCc1ccccc1)c1ccccc1
IC50 [1]: 90 nM

COc1ccc(C[C@H](NC(=O)[C@H](C)NC(=O)CN2CCOCC2)C(=O)N[C@@H](Cc2ccccc2)C(=O)[C@]2(C)CO2)cc1
inhibition [2]: Active | inhibition [3]: Active

CC(C)C[C@H](NC(=O)[C@H](CCc1ccccc1)NC(=O)CN1CCOCC1)C(=O)N[C@@H](Cc1ccccc1)C(=O)N[C@@H](CC(C)C)C(=O)[C@@]1(C)CO1
inhibition [4]: Active

C=C[C@H](C[C@@H]1C[C@@H]1NC(=O)[C@@H]1OC(=O)[C@H]1[C@@H](C)CC)NC(=O)[C@H](C)NC(C)=O
IC50 [1]: 230 nM

CC[C@H](C)[C@@H]1C(=O)O[C@H]1C(=O)N[C@H]1C[C@H]1C[C@@H](CCc1ccccc1)NC(=O)c1ccc2ccccc2c1
IC50 [1]: 33 nM

C=C[C@H](C[C@@H]1C[C@@H]1NC(=O)[C@@H]1OC(=O)[C@H]1[C@@H](C)CC)NC(=O)[C@H](Cc1ccccc1)NC(=O)OCc1ccccc1
Activity (HCT-116 [5]): Active | IC50 (HCT-116 [6]): 4160 nM | Activity (HCT-116 [7]): Active | IC50 [1]: 30 nM | p53 accumulation (active/inactive) (HCT-116 [8]): Active

CC[C@H](C[C@@H]1C[C@@H]1NC(=O)[C@@H]1OC(=O)[C@H]1[C@@H](C)CC)NC(=O)[C@H](C)NC(=O)OCc1ccccc1
IC50 [1]: 38 nM

CC(C)C[C@H](NC(=O)[C@H](Cc1ccccc1)NC(=O)c1cnccn1)B(O)O [BORTEZOMIB]
Activity (HCT-116 [5]): Active | IC50 (HCT-116 [6]): 10 nM | Activity (HCT-116 [7]): Active | inhibition [9]: Active | p53 accumulation (active/inactive) (HCT-116 [8]): Active

CC[C@H](C)[C@@H]1C(=O)O[C@H]1C(=O)N[C@H]1C[C@H]1C[C@@H](CCc1cccc2ccccc12)NC(=O)[C@H](C)NC(=O)OCc1ccccc1
IC50 [1]: 63 nM

CC[C@H](C)[C@@H]1C(=O)O[C@H]1C(=O)N[C@H]1C[C@H]1C[C@@H](Cc1ccccc1)NC(=O)[C@H](C)NC(=O)OCc1ccccc1
IC50 [1]: 14 nM

C=C[C@H](C[C@@H]1C[C@@H]1NC(=O)[C@@H]1OC(=O)[C@H]1[C@@H](C)CC)NC(=O)C(C)(C)C
IC50 [1]: 210 nM

CC[C@H](C)[C@@H]1C(=O)O[C@H]1C(=O)N[C@H]1C[C@H]1C[C@H](NC(=O)[C@H](C)N)C(=O)O [BELACTOSIN A]
inhibition [2]: Active | IC50 [1]: 1440 nM | inhibition [3]: Active

C=C[C@H](C[C@@H]1C[C@@H]1NC(=O)[C@@H]1OC(=O)[C@H]1[C@@H](C)CC)NC(=O)[C@H](C)NC(=O)c1ccccc1
IC50 [1]: 79 nM

CC(C)[C@H](O)[C@@]12NC(=O)[C@H](C)[C@@H]1OC2=O [OMURALIDE]
half-life [10]: 13 min

C=C[C@H](C[C@@H]1C[C@@H]1NC(=O)[C@@H]1OC(=O)[C@H]1[C@@H](C)CC)NC(=O)[C@H](C)NC(=O)OC(C)(C)C
IC50 [1]: 77 nM

CC[C@H](C)[C@@H]1C(=O)O[C@H]1C(=O)N[C@H]1C[C@H]1C[C@@H](CCc1ccccc1)NC(=O)[C@H](C)N
half-life [10]: 600 min

CC[C@H](C)[C@@H]1C(=O)O[C@H]1C(=O)N[C@H]1C[C@H]1C[C@@H](Cc1cccc2ccccc12)NC(=O)[C@H](C)NC(=O)OCc1ccccc1
IC50 [1]: 130 nM

C=C[C@H](C[C@@H]1C[C@@H]1NC(=O)[C@@H]1OC(=O)[C@H]1[C@@H](C)CC)NC(=O)c1ccccc1
IC50 [1]: 130 nM

C=C[C@H](C[C@@H]1C[C@@H]1NC(=O)[C@@H]1OC(=O)[C@H]1[C@@H](C)CC)NC(=O)[C@H](Cc1c[nH]c2ccccc12)NC(=O)OCc1ccccc1
IC50 [1]: 28 nM

C=C[C@H](C[C@@H]1C[C@@H]1NC(=O)[C@@H]1OC(=O)[C@H]1[C@@H](C)CC)NC(=O)[C@H](C)NC(=O)OCc1ccccc1
Activity (HCT-116 [5]): Active | IC50 (HCT-116 [6]): 910 nM | IC50 [1]: 49 nM

CC[C@H](C)[C@@H]1C(=O)O[C@H]1C(=O)N[C@H]1C[C@H]1C[C@@H](CCCc1ccccc1)NC(=O)[C@H](C)NC(=O)OCc1ccccc1
IC50 [1]: 35 nM

CC[C@H](C)[C@@H]1C(=O)O[C@H]1C(=O)N[C@H]1C[C@H]1C[C@@H](CCc1ccccc1)NC(=O)[C@H](C)NC(=O)c1ccc2ccccc2c1
Activity (HCT-116 [5]): Active | IC50 (HCT-116 [6]): 790 nM | Activity (HCT-116 [7]): Active | IC50 [1]: 10 nM | p53 accumulation (active/inactive) (HCT-116 [8]): Active

C=C[C@H](C[C@@H]1C[C@@H]1NC(=O)[C@@H]1OC(=O)[C@H]1[C@@H](C)CC)NC(=O)c1ccc2ccccc2c1
Activity (HCT-116 [5]): Active | IC50 (HCT-116 [6]): 11200 nM | Activity (HCT-116 [7]): Active | IC50 [1]: 60 nM | p53 accumulation (active/inactive) (HCT-116 [8]): Active

CC[C@H](C)[C@@H]1C(=O)O[C@H]1C(=O)N[C@H]1C[C@H]1C[C@@H](Cc1ccc2ccccc2c1)NC(=O)[C@H](C)NC(=O)OCc1ccccc1
IC50 [1]: 200 nM

C[C@@]12OC(=O)[C@]1([C@@H](O)[C@@H]1C=CCCC1)NC(=O)[C@@H]2CCCl [MARIZOMIB]
half-life [10]: 56 min

C=C[C@H](C[C@@H]1C[C@@H]1NC(=O)[C@@H]1OC(=O)[C@H]1[C@@H](C)CC)NC(=O)[C@H](C)NC(=O)c1ccc2ccccc2c1
Activity (HCT-116 [5]): Active | IC50 (HCT-116 [6]): 2610 nM | Activity (HCT-116 [7]): Active | IC50 [1]: 25 nM | p53 accumulation (active/inactive) (HCT-116 [8]): Active

C=C[C@H](C[C@@H]1C[C@@H]1NC(=O)[C@@H]1OC(=O)[C@H]1[C@@H](C)CC)NC(=O)[C@H](CC(C)C)NC(=O)OCc1ccccc1
IC50 [1]: 47 nM

CC(=O)N[C@@H](CSC(=O)[C@]1([C@@H](O)C(C)C)NC(=O)[C@H](C)[C@@H]1O)C(=O)O
inhibition [11]: Active | inhibition [12]: Active

C=C[C@H](C[C@@H]1C[C@@H]1NC(=O)[C@@H]1OC(=O)[C@H]1[C@@H](C)CC)NC(=O)CNC(=O)OCc1ccccc1
IC50 [1]: 41 nM

C=C[C@H](C[C@@H]1C[C@@H]1NC(=O)[C@@H]1OC(=O)[C@H]1[C@@H](C)CC)NC(=O)C(C)C
IC50 [1]: 230 nM

CC[C@H](C)[C@@H]1C(=O)O[C@H]1C(=O)N[C@H]1C[C@H]1C[C@@H](CCc1ccccc1)NC(=O)[C@H](C)NC(=O)OCc1ccccc1
Activity (HCT-116 [5]): Active | IC50 (HCT-116 [6]): 1820 nM | Activity (HCT-116 [7]): Active | inhibition [2]: Active | inhibition [9]: Active | IC50 [1]: 5.7 nM | inhibition [3]: Active | p53 accumulation (active/inactive) (HCT-116 [8]): Active

C=C[C@H](C[C@@H]1C[C@@H]1NC(=O)[C@@H]1OC(=O)[C@H]1[C@@H](C)CC)NC(=O)[C@H](C)N
IC50 [1]: 300 nM

C=C[C@H](C[C@@H]1C[C@@H]1NC(=O)[C@@H]1OC(=O)[C@H]1[C@@H](C)CC)NC(=O)[C@@H](C)NC(=O)OCc1ccccc1
IC50 [1]: 57 nM

From ChEMBL document CHEMBL2331524, “Potent proteasome inhibitors derived from the unnatural cis-cyclopropane isomer of Belactosin A: synthesis, biological activity, and mode of action” (J Med Chem, 2013)
